Assay results gathered from unrelated publications.
JAK1 JH1: Tyrosine-protein kinase JAK1, JH1 (JAK1, Homo sapiens, UniProt P23458)
JAK1: Tyrosine-protein kinase JAK1 (JAK1, Homo sapiens, UniProt P23458)
JAK1 JH2: Tyrosine-protein kinase JAK1, JH2 (JAK1, Homo sapiens, UniProt P23458)

SMILES | target | assay | setting | remaining binding [%]
CC1=C(C#N)[C@@H](c2ccc3[nH]nc(C)c3c2)C(C#N)=C(c2ccc(Cl)cc2)N1 | JAK1 JH1 | cell-free assay, competition with immobilised ligand | 1 µM | 100
C[C@@H]1CCN(c2nccc(-c3cnn4ncccc34)n2)C1 | JAK1 | binding | 1 µM | 62
Cc1cnc(Nc2ccc(C(=O)N3CCC(N4CCCC4)CC3)cc2)nc1-c1cc2ccccc2s1 | JAK1 JH1 | binding, competition with immobilised ligand | 1 µM | 0
CN(C)c1nccc(-c2cnn3ncccc23)n1 | JAK1 JH1 | cell-free assay, competition with immobilised ligand | 1 µM | 69
O=C(c1ccc(Nc2ncc(Cl)c(-c3cc4ccccc4s3)n2)cc1)N1CCC(N2CCCC2)CC1 | JAK1 JH1 | binding, competition with immobilised ligand | 1 µM | 9.3
COc1ncc2cc3ccccc3nc2c1C#N | JAK1 JH2 | cell-free assay, competition with immobilised ligand | 5 µM | 67
Nc1ncc2c(n1)-c1c([nH]c3ccc(C#CC4CC4)cc13)CCCC2 | JAK1 JH2 | binding, competition with immobilised ligand | 1 µM | 97
C[C@@H]1CN(c2cc(-c3n[nH]c4ccc(OC5(C)CC5)cc34)ncn2)C[C@H](C)O1 | JAK1 JH2 | cell-free assay, competition with immobilised ligand | 0.1 µM | 79
FC(F)(F)Oc1cccc(-c2cnc3ccc(-c4ccncc4)nn23)c1 | JAK1 JH1 | cell-free assay, competition with immobilised ligand | 5 µM | 100
Cc1cnn2ncc(-c3ccnc(N(C)C)n3)c2c1 | JAK1 JH1 | cell-free assay, competition with immobilised ligand | 1 µM | 98
O=C(NCC1CCOCC1)c1n[nH]cc1NC(=O)c1c(F)cccc1F | JAK1 JH1 | binding, competition with immobilised ligand | 1 µM | 100
c1ccc(N2CCN(Cc3nc4ccccc4[nH]3)CC2)nc1 | JAK1 JH2 | binding, competition with immobilised ligand | 1 µM | 76
CN(CCCC(F)(F)F)c1nccc(-c2cnn3ncccc23)n1 | JAK1 | binding | 1 µM | 100
CS(=O)(=O)c1cc(C2(NC(=O)c3cncc4c3cnn4-c3ccc(F)cc3)CC2)ccn1 | JAK1 JH1 | cell-free assay, competition with immobilised ligand | 1 µM | 96
CN(c1nccc(-c2cnn3ncccc23)n1)C1CC1 | JAK1 | binding | 1 µM | 100
O=C(O)[C@@H]1[C@@H](Cn2nnc3ccccc3c2=O)CC[C@H]1C(=O)c1ccc(OCCC2CCOCC2)cc1 | JAK1 JH2 | cell-free assay, competition with immobilised ligand | 1 µM | 100
O=C(NCCCN1CCOCC1)c1ccc(Nc2nccc(-c3cc4ccccc4s3)n2)cc1 | JAK1 JH1 | binding, competition with immobilised ligand | 1 µM | 39
Nc1cnc(N2CCc3cc(S(=O)(=O)Nc4c(F)cc(Cl)cc4F)cc(N4CCCC4=O)c32)nc1 | JAK1 JH1 | cell-free assay, competition with immobilised ligand | 1 µM | 100
CNC(=O)[C@@H]1CC[C@@H](n2c(-c3ccc4cnccc4c3)nc3ccc(C(=O)NCc4cccc(C(N)=O)c4)cc32)C1 | JAK1 JH1 | binding, competition with immobilised ligand | 1 µM | 88
